Results: the RNAGym collection of RNA variant scans (doi:10.1126/science.aae0568)
Variants at the floor of the assay were thinned out.

B1: tRNA (parent)
chain: GUUCCGUUGGCGUAAUGGUAACGCGUCUCCCUCCUAAGGAGAAGACUGCGGGUUCGAGUCCCGUACGGAACG

Variants of: B1
Assay: yeast fitness relative to wild type (ratio to wild type); higher = fitter; tRNA-Arg(CCU), competitive growth, 37 C, YPD
Method in brief: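 Variants of the tRNA-Arg(CCU) gene, chemically synthesised with a 3% per-site mutation rate at 69 sites, were placed at the native genomic locus in Saccharomyces cerevisiae. The pooled strains were competed in YPD at 37°C for 24 hours in six parallel replicates. Gene amplicons from the start population and from each end population were read by 100-nucleotide paired-end sequencing. Darwinian fitness relative to wild type came from changes in genotype frequencies; genotypes needed ≥ 100 starting reads, and estimates < 0.5 were set to 0.5.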

Row | Variant | yeast fitness
1 | GUUGCGUUGACGUAAUGGUAACGCGUCUCGCUCCUAAGGAGAGGACUGCGGGUUCGUGUCCCGUACGGAACG [C4G G10A C30G A43G A57U] | ≤ 0.5
2 | GUUGCGUUGGCGUAAUGGUAACGCGUCUCACUCUUAGGGAGAAGACUGCGGGUUCGAGUCCCGUACGGAACG [C4G C30A C34U A37G] | ≤ 0.5
3 | GUUGCGUUGGCGUAAUGGUAACGCGUCUCCCUCGUAAGGAGAAGACUGCGGGUUCGAGACCCGUACGGAACG [C4G C34G U59A] | ≤ 0.5
4 | GUUGCGUUGGCGUAAUGGUAACGCGUCUACCUCUUUAGGAGAAGACUGCAGGUUCGAGUCCCGUACGGAACG [C4G C29A C34U A36U G50A] | 0.568
5 | GUUGCGUUGGCGUAAUGGUAACGUGUCUCCCUCCUAAGGAGAAGACUGCGGGUUCGAGCCCCGUACGGAACG [C4G C24U U59C] | ≤ 0.5
6 | GUUGCGUUGGUGUUAUGGUAACACGUCUCCCUCCUAAGGAGAAGACUGCGGGUUCGAGUCCAGUACGGAACG [C4G C11U A14U G23A C62A] | ≤ 0.5
7 | GUUGCGUUGGCGUAAUGGUAACGCGUCUCGCUCCUAAGGAGAAGACUGCGGGUUCGAGUCCCGUACGGCGCG [C4G C30G A69C A70G] | ≤ 0.5
8 | GUUGCGUUGGCGUAAUGGUAACGCGUCUGCCUCCUAAGGAGAAGACUGCGGGUUCGAAUCCCGUACGGAACG [C4G C29G G58A] | 0.53
9 | GUUGCGUUGGCGUAAUGGUAACGCGUCUCCAUGCUAAGGAGAAGACUGCGCAUUCGAGUGCCGUACGGAACG [C4G C31A C33G G51C G52A C60G] | ≤ 0.5
10 | GUUGCGUUGGCGUAAUGGUAACGCGUCUCCAUGCUAAGGAGAAGACUGCGCGUUCGAGUGCCGUACGGAACG [C4G C31A C33G G51C C60G] | ≤ 0.5
11 | GUUGCGUUGGCGUAAUGGUAACGCGUCUACCUCCUAAGGAGAAGAAUGCGGGUUCGAAUCCCGUACGGAACG [C4G C29A C46A G58A] | 0.525
12 | GUUGCGUUGGCGUAAUGGUAACGUGUCUCCCUCCUAAGGAGCAGAAUGCGGGUACGAGUCCCGUACGGAACG [C4G C24U A42C C46A U54A] | 0.623
13 | GUUGCGUUGGCGUAAUGGUAACGCGUCUCCCUCCUAAGGAGAAGACUGUGGGUUCGAGUCCUGUACGGAACG [C4G C49U C62U] | 0.653
14 | GUUGCGUUGGCGUAAUGGUAACGCGUCUCCCUCCUAAGGAGAAGACUGUGGGUUCGAGCCCCGUACGGAACG [C4G C49U U59C] | 0.576
15 | GUUGCAUUGGUGUAAUGGUAACGCGUCUCCCUCCUAAGGAGAAGACUGCGGGUUCGAGUCUCGUACGGAACG [C4G G6A C11U C61U] | ≤ 0.5
16 | GUUGCGUUGGCGUAAUGGUAAAGCGUUUCCCUCCUAAGGAGAAGACUGCGGGUUCGAGUCCCCUACGGAACG [C4G C22A C27U G63C] | 0.735
17 | GUUGCGUUGGCGUAAUGGUAACGCGUCUUCCUCCUCAGGUGAAGACUGCGGGUUGGAGUCCCGUACGGAACG [C4G C29U A36C A40U C55G] | ≤ 0.5
18 | GUUGCGUUAGCGUAAUGGUAACGCGUCUCCCUCCUAAGAAGAAGACUGCGGGUUCGAGUCCCAUACGGAACG [C4G G9A G39A G63A] | ≤ 0.5
19 | GUUGCGUUCGCGUAAUGGUAACGCGUCUCCCUCCUAAGGAAAAGACUGCGGGUUCGAGUCCCGUACGGAACG [C4G G9C G41A] | ≤ 0.5

Row | Variant | yeast fitness
20 | GUUGCGUUGGCGUAAUGGUAACGCGUCUCGCUCCUAAGGAGAAGACUGCGGGUUCGAGUCCCGUACGGAACG [C4G C30G] | 0.713
21 | GUUGCGUUGGCGUAAUGGUAACGCGUCUCACUCCUAAGGAGUAGACUGCGGGUUUGAGUCCCGUAAGGAACG [C4G C30A A42U C55U C66A] | ≤ 0.5
22 | GUUGCGUUGGCGUAAUGGUAAUGCGUCUCUCUUCUAAGGAGAAGCCUGCGGGUUCGAGUCCCGUACGGAACG [C4G C22U C30U C33U A45C] | ≤ 0.5
23 | GUUGCGUUGGCGUAAUGGUAACGGGUCUCCCUCCUAAGGACAAGACUGCGGGUUCGAGUCCCGUACGGAACG [C4G C24G G41C] | ≤ 0.5
24 | GUUGCGUUGGCGUAAUGGUAACGCGUCUCCCUCUGAAGGAGAAGACUGCGGGUUCGGGUCCCGUACGGAACG [C4G C34U U35G A57G] | ≤ 0.5
25 | GUUGCGUUAGCGUAAUGGUAACGCGUCUCCCUCCUAAGGAGAAGACUGCGGGUUCGAGUCCCGUACGGAACG [C4G G9A] | 0.916
26 | GUUGCGUUGGCGUAAUGGUAAUGCGUCUCCCUCGUUAGGAGAAGACUGCGGGUUCGAGUCCCGUACAGAACG [C4G C22U C34G A36U G67A] | ≤ 0.5
27 | GUUGCGUUGGCGUAAUGGUAACGCGUCUCGCUCCUAAGGAGAAGACUGCUGGUUCGAGUCCCGUACGGAACG [C4G C30G G50U] | ≤ 0.5
28 | GUUGCGUUGCCGUAAUGGUAACGCGUCUCCUUCCUAAGGAGAAGACUGCGGGAUCGAGUCCCGUACGGAACG [C4G G10C C31U U53A] | ≤ 0.5
29 | GUUGCGUUGGCGUAAUGGUAACGCGUCUCCCUCCUAAGGAGAAGACUGCGGGUUCGAGUCAUGUUCGGCACG [C4G C61A C62U A65U A69C] | ≤ 0.5
30 | GUUGCCUGGGCGUAAUAGUAACGCGUCUCCCCCCUAAGGAGAAGACUGCGGGUUCGAGUCCCGUACGGAACG [C4G G6C U8G G17A U32C] | ≤ 0.5
31 | GUUGCGUUGCCGUAAUGGUAACGCGUGUCCCUCCUAGGAAGAAGACUGCGGGUUCGAGUCCCGUACGGAACG [C4G G10C C27G A37G G39A] | ≤ 0.5
32 | GUUGCGUUAGCGUAAUGGUAAUGCGUCUCCCUCCUAAGGAGAAGAGUGCGGGUUCCAGUCCCGUACGGAACG [C4G G9A C22U C46G G56C] | ≤ 0.5
33 | GUUGCGUUGGGGUAAUGGUAACGCGUCUCCCUCCUAAGGAGAAGACUGCAGGUUCGAGUCCCGUACGGAACG [C4G C11G G50A] | ≤ 0.5
34 | GUUGCGUUGGGGUAAUGGCAACCCGUCGCCCUCCUAAGGAGAAGACUGCGGGUUCGAGUCGCGUACGGAACG [C4G C11G U19C G23C U28G C61G] | ≤ 0.5
35 | GUUGCGUUGGCGUAAUGGUAAGGCGUCUCCCUCCUAAGGAGAAGACUGCGGGUUCGAGUCCCGAUCGGAACG [C4G C22G U64A A65U] | ≤ 0.5
36 | GUUGCGUUGGCGUAAUGGUAACGCGUCUCCUUCCUAAGGAGAAGACUGCGGGUUCGAGUCCCGUACGGAACG [C4G C31U] | 1.12
37 | GUUGCGUUGGCGUAAUGGUAACGCGUCUGCCUCCUAGGGAGAAGACUGCGGGUUCGAGUCCCGUACGGAACG [C4G C29G A37G] | 0.598
